Test results taken from ChEMBL document CHEMBL1151964, “Divergent modes of enzyme inhibition in a homologous structure-activity series” (J Med Chem, 2009).
Active and inactive are the calls of the source. The calls are words filed in the database; no cut-off is given here.

Columns and labels:
Cruzipain [1] = biological target: T1, Cruzipain (Trypanosoma cruzi, UniProt P25779); test: Inhibition of Trypanosoma cruzi cruzain preincubated for 5 mins before substrate addition
In short: (§1)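 Cruzain IC50s were measured from dose-response curves with Triton X-100 in the assay buffer at either 0.01% or 0.001%. At 0.001% Triton, some runs included pre-incubation with BSA.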

Cruzipain [2] = biological target: T1, Cruzipain; test: Inhibition of Trypanosoma cruzi cruzain preincubated for 5 mins before substrate addition in presence of 0.001% Triton X-100; in short: as §1
Cruzipain [3] = biological target: T1, Cruzipain; test: Inhibition of Trypanosoma cruzi cruzain preincubated for 5 mins before substrate addition in presence of 0.01% Triton X-100; in short: as §1
[4] = biological target: Cruzipain (Trypanosoma cruzi) (UniProt P25779); test: Inhibition of Trypanosoma cruzi cruzain assessed as colloidal aggregates particles formation after 5 mins by flow cytometry
Sequence of Cruzipain (Trypanosoma cruzi) (P25779 123-467 limits assumed): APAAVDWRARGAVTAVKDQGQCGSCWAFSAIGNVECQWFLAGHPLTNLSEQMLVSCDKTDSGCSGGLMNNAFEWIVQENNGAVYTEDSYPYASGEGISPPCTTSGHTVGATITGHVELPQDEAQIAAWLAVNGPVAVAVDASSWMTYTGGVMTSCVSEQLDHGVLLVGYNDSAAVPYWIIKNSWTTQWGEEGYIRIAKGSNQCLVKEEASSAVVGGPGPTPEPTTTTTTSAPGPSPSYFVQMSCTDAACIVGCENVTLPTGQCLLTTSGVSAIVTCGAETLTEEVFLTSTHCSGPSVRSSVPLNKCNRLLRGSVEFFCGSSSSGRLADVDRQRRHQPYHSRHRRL
In short: (§2)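 Particle (aggregate) formation was assessed by flow cytometry, with some samples checked by dynamic light scattering. The value is the lowest concentration tested at which particles were seen.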

[5] = Inhibition of Beta-lactamase AmpC at 50 uM preincubated for 5 mins before substrate addition
In short: (§3)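 β-Lactamase AmpC inhibition was tested at the concentration stated, both without and with 0.01% Triton X-100. A compound was called an aggregator when its inhibition was detergent-sensitive.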

Cruzipain [6] = biological target: T1, Cruzipain; test: Inhibition of Trypanosoma cruzi cruzain preincubated for 5 mins before substrate addition in presence of 0.001% Triton X-100 with 1 mg/ml bovine serum albumin
[7] = Inhibition of Beta-lactamase AmpC preincubated for 5 mins before substrate addition in presence of 0.01% Triton X-100
In short: (§4)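 AmpC β-lactamase inhibition measured without detergent and with 0.01% Triton X-100, at the compound concentrations listed per compound. A compound was classed as an aggregator if its inhibition was detergent-sensitive.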

Cruzipain [8] = biological target: T1, Cruzipain; test: Competitive inhibition of Trypanosoma cruzi cruzain by Lineweaver-Burke plot analysis
[9] = biological target: Cruzipain (Trypanosoma cruzi) (UniProt P25779); conditions: 25 uM
[10] = biological target: Cruzipain (Trypanosoma cruzi) (UniProt P25779); test: Inhibition of Trypanosoma cruzi cruzain at 200 uM preincubated for 5 mins before substrate addition
[11] = Inhibition of Beta-lactamase AmpC at 100 uM preincubated for 5 mins before substrate addition; in short: as §4
[12] = biological target: Cruzipain (Trypanosoma cruzi) (UniProt P25779); test: Inhibition of Trypanosoma cruzi cruzain assessed as colloidal aggregates particles formation after 5 mins by flow cytometry in presence of 0.001% Triton X-100; in short: as §2
[13] = biological target: Cruzipain (Trypanosoma cruzi) (UniProt P25779); test: Inhibition of Trypanosoma cruzi cruzain assessed as colloidal aggregates particles formation at 3.1 uM after 5 mins by dynamic light scattering assay
[14] = Inhibition of Beta-lactamase AmpC at 13 uM preincubated for 5 mins before substrate addition; in short: as §3
[15] = biological target: Cruzipain (Trypanosoma cruzi) (UniProt P25779); conditions: 5 uM
[16] = biological target: Cruzipain (Trypanosoma cruzi) (UniProt P25779); conditions: 50 uM

T1 sequence (P25779 whole entry): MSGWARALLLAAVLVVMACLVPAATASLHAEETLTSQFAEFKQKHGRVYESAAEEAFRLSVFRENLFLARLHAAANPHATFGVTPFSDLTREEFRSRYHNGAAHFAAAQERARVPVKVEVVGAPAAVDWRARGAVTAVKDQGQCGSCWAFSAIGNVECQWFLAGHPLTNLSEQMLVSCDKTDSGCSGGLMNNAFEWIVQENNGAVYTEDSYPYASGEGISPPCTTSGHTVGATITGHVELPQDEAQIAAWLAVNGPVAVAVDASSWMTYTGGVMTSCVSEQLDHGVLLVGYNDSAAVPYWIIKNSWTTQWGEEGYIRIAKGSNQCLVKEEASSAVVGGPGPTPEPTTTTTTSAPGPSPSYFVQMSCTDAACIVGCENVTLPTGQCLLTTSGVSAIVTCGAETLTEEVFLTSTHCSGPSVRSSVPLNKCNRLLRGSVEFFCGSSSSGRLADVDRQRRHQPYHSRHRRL

Nc1ccccc1-c1nnc(C(=O)NCc2ccc3c(c2)OCO3)o1
IC50 (Cruzipain [1]): 6 µM

Cc1ccc(CNC(=O)c2nnc(-c3ccccc3N)o2)o1
IC50 (Cruzipain [1]): 14 µM

CCN(CC)c1ccc(NC(=O)c2nnc(-c3ccccc3N)o2)cc1
IC50 (Cruzipain [1]): 36 µM

Nc1ccccc1-c1nnc(C(=O)NCc2cccc(-n3cccn3)c2)o1
IC50 (Cruzipain [1]): 17 µM

Nc1ccccc1-c1nnc(C(=O)NCc2ccc(Cn3cccn3)cc2)o1
IC50 (Cruzipain [1]): 8 µM

CC(C)(C)c1cc(NC(=O)c2nnc(-c3ccccc3N)o2)[nH]n1
IC50 (Cruzipain [2]): 2 µM
IC50 (Cruzipain [1]): 2 µM

Nc1ccccc1-c1nnc(C(=O)NCc2c(Cl)cccc2Cl)o1
IC50 (Cruzipain [2]): 8 µM

Nc1ccccc1-c1nnc(C(=O)NCc2ccc(Oc3ccccc3)cc2)o1
IC50 (Cruzipain [1]): 6 µM
IC50 (Cruzipain [3]): 6 µM

Nc1ccccc1C(=O)OCC(=O)Nc1cc(Cl)ccc1Cl
IC50 (Cruzipain [1]): 58 µM

Nc1ccccc1-c1nnc(C(=O)NCCCn2ccnc2)o1
IC50 (Cruzipain [1]): > 100 µM

Nc1ccccc1-c1nnc(C(=O)NCc2c(N)cccc2F)o1
IC50 (Cruzipain [1]): 52 µM

Cc1cc(NC(=O)c2nnc(-c3ccccc3N)o2)n[nH]1
Activity [4]: 50 µM
inhibition [5]: inactive

Nc1ccccc1-c1nnc(C(=O)Nc2cc(-c3cccs3)n[nH]2)o1
IC50 (Cruzipain [2]): 1 µM
IC50 (Cruzipain [1]): 1 µM
IC50 (Cruzipain [6]): 102 µM

Nc1ncccc1C(=O)OCC(=O)Nc1cc(Cl)ccc1Cl
IC50 (Cruzipain [2]): 27 µM
IC50 (Cruzipain [1]): 77 µM
IC50 (Cruzipain [6]): 116 µM
inhibition [7]: inactive
Ki (Cruzipain [8]): 32 µM
inhibition [9]: Active
inhibition [10]: 79%
inhibition [11]: Active
Activity [12]: 250 nM

Nc1ccccc1-c1nnc(C(=O)Nc2nnc(-c3ccc(Cl)cc3)s2)o1
IC50 (Cruzipain [1]): 4 µM
IC50 (Cruzipain [3]): 4 µM

COc1ccc(-c2cc(NC(=O)c3nnc(-c4ccccc4N)o3)n[nH]2)cc1
Activity [4]: 3.1 µM
IC50 (Cruzipain [2]): 0.2 µM
IC50 (Cruzipain [1]): 0.2 µM
Activity [13]: Active
inhibition [14]: Active

Nc1ccccc1-c1nnc(C(=O)N[C@H]2CCCCNC2=O)o1
IC50 (Cruzipain [1]): > 100 µM

Nc1ccccc1-c1nnc(C(=O)Nc2cc(-c3cccs3)[nH]n2)o1
inhibition [15]: Active
inhibition [16]: Active

Nc1ccccc1-c1nnc(C(=O)NCc2ccccc2OC2CCOCC2)o1
IC50 (Cruzipain [1]): 42 µM

Cc1cc(NC(=O)c2nnc(-c3ccccc3N)o2)[nH]n1
IC50 (Cruzipain [2]): 11 µM
IC50 (Cruzipain [1]): 11 µM

Nc1ccccc1-c1nnc(C(=O)Nc2cc(-c3ccccc3)[nH]n2)o1
IC50 (Cruzipain [2]): 0.8 µM
IC50 (Cruzipain [1]): 0.8 µM

Cc1nn(-c2ccccc2)nc1CNC(=O)c1nnc(-c2ccccc2N)o1
IC50 (Cruzipain [1]): 7 µM

Nc1ccccc1-c1nnc(C(=O)NCc2csc(-c3cccs3)n2)o1
IC50 (Cruzipain [1]): 2 µM
IC50 (Cruzipain [3]): 2 µM

Nc1ccccc1-c1nnc(C(=O)NCc2ccc(C(F)(F)F)c(F)c2)o1
IC50 (Cruzipain [1]): 10 µM

Nc1ccccc1-c1nnc(C(=O)N[C@@H]2c3ccccc3C[C@@H]2O)o1
IC50 (Cruzipain [1]): 32 µM

Nc1ncccc1C(=O)OCC(=O)NC1CCCCCC1
IC50 (Cruzipain [1]): 87 µM
inhibition [10]: 68%
Activity [12]: 250 nM

COc1cc(CNC(=O)c2nnc(-c3ccccc3N)o2)cc(OC)c1OC
IC50 (Cruzipain [1]): > 100 µM

Cc1ccc(-c2cc(NC(=O)c3nnc(-c4ccccc4N)o3)[nH]n2)cc1
IC50 (Cruzipain [2]): 0.5 µM
IC50 (Cruzipain [1]): 0.5 µM

COc1ccc(OC)c(CNC(=O)c2nnc(-c3ccccc3N)o2)c1
IC50 (Cruzipain [2]): 8 µM
IC50 (Cruzipain [1]): 8 µM
IC50 (Cruzipain [6]): 45 µM

Nc1ccccc1-c1nnc(C(=O)NCCN2CCOCC2)o1
IC50 (Cruzipain [2]): > 100 µM
IC50 (Cruzipain [1]): > 100 µM
IC50 (Cruzipain [3]): > 100 µM

Cn1ccc(NC(=O)c2nnc(-c3ccccc3N)o2)n1
Activity [4]: 200 µM
IC50 (Cruzipain [2]): > 100 µM
IC50 (Cruzipain [1]): > 100 µM
IC50 (Cruzipain [3]): > 100 µM

Nc1ccccc1-c1nnc(C(=O)NCCN2CCNC2=O)o1
IC50 (Cruzipain [1]): > 100 µM

Nc1ccccc1-c1nnc(C(=O)Nc2ccc3oc4c(c3c2)CCCC4)o1
Activity [4]: > 100 µM
inhibition [5]: Active
IC50 (Cruzipain [2]): 2 µM
IC50 (Cruzipain [1]): 2 µM

CC(C)(C)c1cc(NC(=O)c2nnc(-c3ccccc3N)o2)n[nH]1
Activity [4]: 3.1 µM
inhibition [14]: Active

Nc1ccccc1-c1nnc(C(=O)Nc2nc(-c3ccc(Cl)cc3)cs2)o1
IC50 (Cruzipain [1]): 3 µM

NC(=O)c1ccsc1NC(=O)COC(=O)c1cc(Br)ccc1N
IC50 (Cruzipain [3]): 90 µM
inhibition [10]: 61%

Nc1ncccc1C(=O)OCC(=O)Nc1ccc2c(c1)OCCO2
IC50 (Cruzipain [3]): 182 µM
inhibition [10]: 51%

Nc1ccccc1-c1nnc(C(=O)NCc2nc3ccccc3[nH]2)o1
IC50 (Cruzipain [1]): 17 µM

Nc1ccccc1-c1nnc(C(=O)NC2CCNCC2)o1
IC50 (Cruzipain [1]): > 100 µM

Nc1ccccc1-c1nnc(C(=O)NCc2ccccc2N2CCOCC2)o1
IC50 (Cruzipain [1]): 38 µM

CCC(NC(=O)COC(=O)c1cccnc1N)c1ccc(Br)cc1 (stereo not drawn)
IC50 (Cruzipain [1]): 84 µM
inhibition [10]: 65%
Activity [12]: 250 nM

CC1C2CCC(C)(C2)C1NC(=O)c1nnc(-c2ccccc2N)o1 (stereo not drawn)
IC50 (Cruzipain [1]): 36 µM

Nc1ccccc1-c1nnc(C(=O)NCc2cccc(N3CCOCC3)c2)o1
IC50 (Cruzipain [1]): 33 µM

CC(NC(=O)c1nnc(-c2ccccc2N)o1)C12CC3CC(CC(C3)C1)C2 (stereo not drawn)
IC50 (Cruzipain [1]): 18 µM
IC50 (Cruzipain [3]): 18 µM

Cc1cc2cc(NC(=O)c3nnc(-c4ccccc4N)o3)ccc2[nH]1
IC50 (Cruzipain [2]): 6 µM
IC50 (Cruzipain [1]): 6 µM
IC50 (Cruzipain [3]): > 100 µM

Nc1ncccc1C(=O)NCC(=O)NC1CCCCC1
inhibition [10]: 16%

Cn1nccc1NC(=O)c1nnc(-c2ccccc2N)o1
IC50 (Cruzipain [1]): > 100 µM
IC50 (Cruzipain [3]): > 100 µM

Nc1ccccc1-c1nnc(C(=O)NCc2ccnc(N3CCSCC3)c2)o1
IC50 (Cruzipain [1]): 23 µM

CCN1CCC[C@H]1CNC(=O)c1nnc(-c2ccccc2N)o1
Activity [4]: > 200 µM
IC50 (Cruzipain [2]): > 100 µM
IC50 (Cruzipain [1]): > 100 µM
IC50 (Cruzipain [3]): > 100 µM
Activity [12]: inactive

Nc1ccccc1-c1nnc(C(=O)NCCCN2CCCC2=O)o1
Activity [4]: > 200 µM
IC50 (Cruzipain [2]): > 100 µM
IC50 (Cruzipain [1]): > 100 µM
IC50 (Cruzipain [3]): > 100 µM
Activity [12]: inactive

Nc1ccccc1C(=O)NCC(=O)NC1CCCCC1
inhibition [10]: 15%

Cc1cccc(C(=O)OCC(=O)Nc2cc(Cl)ccc2Cl)c1
IC50 (Cruzipain [3]): > 200 µM
inhibition [10]: 5%

Nc1ccccc1-c1nnc(C(=O)Nc2cccc(N3CCCC3)c2)o1
Activity [4]: 50 µM
inhibition [5]: Active
IC50 (Cruzipain [2]): 7 µM
IC50 (Cruzipain [1]): 7 µM
IC50 (Cruzipain [6]): 99 µM

Nc1ccccc1-c1nnc(C(=O)Nc2ccc3[nH]ncc3c2)o1
IC50 (Cruzipain [1]): 41 µM

Nc1ccccc1-c1nnc(C(=O)NC2CCc3ccccc32)o1 (stereo not drawn)
IC50 (Cruzipain [1]): 17 µM

Nc1ccccc1-c1nnc(C(=O)NCc2ccnc(N3CCOCC3)c2)o1
IC50 (Cruzipain [1]): 83 µM
IC50 (Cruzipain [3]): 83 µM

Nc1ccccc1-c1nnc(C(=O)NC2Cc3ccccc3C2)o1
IC50 (Cruzipain [1]): 11 µM
IC50 (Cruzipain [3]): 11 µM

Nc1ncccc1C(=O)OCC(=O)Nc1ccccc1OC(F)F
IC50 (Cruzipain [3]): 126 µM
inhibition [10]: 58%

O=C(COC(=O)c1ccccn1)Nc1cc(Cl)ccc1Cl
IC50 (Cruzipain [3]): > 200 µM
inhibition [10]: 16%

Nc1ccccc1-c1nnc(C(=O)NCc2cccc3nsnc23)o1
IC50 (Cruzipain [1]): 6 µM

Nc1ccccc1-c1nnc(C(=O)Nc2ccc(N3CCOCC3)cc2)o1
IC50 (Cruzipain [1]): 62 µM
IC50 (Cruzipain [3]): 62 µM
